According to ChEMBL document CHEMBL1145015, “Structure-activity relationships of 1,2,4-benzotriazine 1,4-dioxides as hypoxia-selective analogues of tirapazamine” (J Med Chem, 2003):

Experiments:
[1] = Partition coefficient (logP); format: physicochemical; conditions: octanol/water
Summary of the method: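 Octanol/water partition at pH 7.4, measured by low-volume shake flask. Drug in both the octanol and buffer phases quantified by HPLC.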

SCC-7 [2] = test: Inhibitory concentration against murine SCCVII cell line under hypoxic condition; format: functional, cell-based; conditions: Mus musculus
Summary of the method: (§1)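 SRB proliferation assay in 96-well plates. SCCVII (200 cells) or HT-29 (1000 cells) seeded in αMEM + 10% FCS with glucose (17 mM final) and 100 μM 2'-deoxycytidine, then attached for 3 h. Cells exposed for 4 h at 37 °C to 2-fold serial dilutions in triplicate, either oxic (20% O2, 5% CO2) or in an anaerobic chamber (<0.001% O2). After washing, cells grew for 5 (oxic) or 6 (anoxic) days before SRB staining. IC50 values are the mean of three independent experiments.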

SCC-7 [3] = test: Inhibitory concentration against murine SCCVII cell line under aerobic condition; format: functional, cell-based; conditions: Mus musculus; summary of the method: as §1
SCC-7 [4] = test: Interexperimental ratio of hypoxic TPZ C10 to hypoxic BTO C10 using murine SCCVII cell line; format: functional, Mus musculus
HT-29 [5] = test: Inhibitory concentration against human adenocarcinoma HT-29 cell line under hypoxic condition; format: functional, cell-based; summary of the method: as §1
HT-29 [6] = test: Inhibitory concentration against human adenocarcinoma HT-29 cell line under aerobic condition; format: functional, cell-based; summary of the method: as §1
HT-29 [7] = test: Interexperimental ratio of hypoxic TPZ C10 to hypoxic BTO C10 using human adenocarcinoma HT-29 cell line; format: functional
[8] = Interexperimental difference between the hypoxic and aerobic cytotoxicity using human adenocarcinoma HT-29 cell line; format: functional
[9] = Interexperimental difference between the hypoxic and aerobic cytotoxicity using murine SCCVII cell line; format: functional, SCC-7
[10] = Concentration required to reduce plating efficiency to 10 percent of controls, under aerobic conditions in mouse SCCVII tumor cells.; format: functional, SCC-7
Summary of the method: (§2)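 SCCVII cells plated in glass dishes (2×10^5 to 1×10^6 per dish) 1–2 days ahead. Drug freshly dissolved, given in complete medium for 1 h at 37 °C with shaking. Hypoxia (<200 ppm O2) by repeated evacuation/flushing with 95% N2 + 5% CO2; aerobic controls flushed with 95% air + 5% CO2. Cells washed, trypsinized, replated. Crystal violet stain after 10–14 days, >50-cell colonies scored. C10 is the concentration giving 10% of control plating efficiency.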

[11] = Concentration required to reduce plating efficiency to 10 percent of controls, under hypoxic conditions in mouse SCCVII tumor cells.; format: functional, SCC-7; summary of the method: as §2
[12] = Intraexperimental ratio of hypoxic TPZ C10 to hypoxic BTO C10 in mouse SCCVII tumor cells.; format: functional, SCC-7
Summary of the method: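 Computed within each experiment from the clonogenic SCCVII assay (1 h drug exposure, hypoxia <200 ppm O2 by gas evacuation/flushing, colony counting after 10–14 days). RHT = C10 of TPZ under hypoxia divided by C10 of the analogue under hypoxia.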

[13] = Intraexperimental difference between the hypoxic and aerobic cytotoxicity in mouse SCCVII tumor cells; format: functional, SCC-7
Summary of the method: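 Clonogenic SCCVII survival after 1 h drug exposure at 37 °C, either hypoxic (<200 ppm O2, 95% N2/5% CO2) or aerobic (95% air/5% CO2). Colonies of >50 cells counted after 10–14 days. HCR = aerobic C10 / hypoxic C10, with both values from the same experiment.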

| Structure (SMILES) | logP [1] | IC50 (SCC-7 [2]) [µM] | IC50 (SCC-7 [3]) [µM] | RHT (SCC-7 [4]) | IC50 (HT-29 [5]) [µM] | IC50 (HT-29 [6]) [µM] | RHT (HT-29 [7]) | HCR [8] | HCR [9] | C10 [10] [µM] | C10 [11] [µM] | RHT [12] | HCR [13] |
| --- | --- | --- | --- | --- | --- | --- | --- | --- | --- | --- | --- | --- | --- |
| CS(=O)(=O)c1cccc2c1[n+]([O-])nc(N)[n+]2[O-] | -1.38 | 9.7 | 15.5 | 0.2 | 15.1 | 69.8 | 0.4 | 4.5 | 1.6 | 338 | 50.8 | 0.2 | 6.7 |
| Nc1n[n+]([O-])c2cc(C(F)(F)F)ccc2[n+]1[O-] | 0.81 | 0.92 | 23.9 | 2.6 | 2.1 | 79.1 | 2.5 | 35.7 | 27.7 | 305 | 9.14 | 1.1 | 33.3 |
| Nc1n[n+]([O-])c2ccccc2[n+]1[O-] [TIRAPAZAMINE] | -0.34 | 2.4 | 71.7 | 1 | 5.3 | 196 | 1 | 37 | 32.9 | 2644 | 10.2 | 1 | 258 |
